In ChEMBL document CHEMBL1157786, “Investigation of the bioactive conformation of histamine H3 receptor antagonists by the cyclopropylic strain-based conformational restriction strategy” (J Med Chem, 2010) one finds Ki, Activity and inhibition data, which are given here for eight compounds.

The structures appear in SMILES notation. Active and inactive are the calls of the source. The calls are words filed in the database; no cut-off is given here.

What is called Ki is a measure of affinity in units of concentration, obtained from inhibition or displacement. Low readings indicate a stronger hold on the target, high ones a looser hold on the target. A word on the inhibition: it is the percentage by which the read-out fell short of the control.

The target in the first test is T1, Histamine H3 receptor (Homo sapiens, UniProt Q9Y5N1). Put plainly: Displacement of [3H]N-alpha-methyl-histamine from human histamine H3 receptor expressed in human HEK293-EBNA cells. In kind it is cell-based. A general note: In a radioligand displacement assay an active substance lowers the binding of a labelled ligand.
T1 sequence (Q9Y5N1 whole entry): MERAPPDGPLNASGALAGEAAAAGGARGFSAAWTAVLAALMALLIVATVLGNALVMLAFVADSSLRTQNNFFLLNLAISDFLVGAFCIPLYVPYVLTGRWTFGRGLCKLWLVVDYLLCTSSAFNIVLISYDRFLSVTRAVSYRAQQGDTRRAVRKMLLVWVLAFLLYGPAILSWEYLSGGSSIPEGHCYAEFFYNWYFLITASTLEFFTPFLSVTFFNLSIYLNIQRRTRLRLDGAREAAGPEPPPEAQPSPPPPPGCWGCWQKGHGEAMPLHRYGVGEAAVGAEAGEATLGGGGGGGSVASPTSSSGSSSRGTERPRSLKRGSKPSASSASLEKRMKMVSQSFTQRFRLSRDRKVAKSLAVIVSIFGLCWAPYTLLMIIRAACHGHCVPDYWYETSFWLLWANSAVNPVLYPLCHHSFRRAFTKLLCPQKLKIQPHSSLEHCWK
`CC[C@@H](CNCc1ccc(Cl)cc1)[C@H]1C[C@@H]1c1c[nH]cn1` returned an inhibition constant Ki of 0.0067 µM.
The compound `Clc1ccc(CNCC[C@@H]2C[C@H]2c2c[nH]cn2)cc1` yielded a Ki of 0.0084 µM.
`CC[C@@H](CNCc1ccc(Cl)cc1)[C@@H]1C[C@H]1c1c[nH]cn1` registered a Ki of 0.0198 µM.
Still for that read-out and setting: as for `CC[C@H](CNCc1ccc(Cl)cc1)[C@@H]1C[C@H]1c1cnc[nH]1`, the figure is 0.129 µM.
In turn, `Clc1ccc(CNCC[C@H]2C[C@@H]2c2c[nH]cn2)cc1` registered a Ki of 0.0036 µM.
Consider `CC[C@H](CNCc1ccc(Cl)cc1)[C@H]1C[C@@H]1c1cnc[nH]1`, for which the Ki was determined as 0.063 µM.

In another test the target is T1, Histamine H3 receptor. Put plainly: Agonist activity at human histamine H3 receptor expressed in human HEK293-EBNA cells by luciferase reporter gene assay. In kind it is functional, cell-based. Summed up: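 Human H3 receptor expressed individually in 293-EBNA cells; compounds tested for agonism at 10^-5 M in a luciferase reporter gene assay.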
In general terms: In a reporter assay the amount or activity of a reporter protein is the signal.
Take `CC[C@@H](CNCc1ccc(Cl)cc1)[C@H]1C[C@@H]1c1c[nH]cn1`: the outcome was inactive.
The same measure, in the same setting: next, `CC[C@@H](CNCc1ccc(Cl)cc1)[C@@H]1C[C@H]1c1c[nH]cn1`: “inactive”; `CC[C@H](CNCc1ccc(Cl)cc1)[C@@H]1C[C@H]1c1c[nH]cn1`: “inactive”.
As to `CC[C@H](CNCc1ccc(Cl)cc1)[C@H]1C[C@@H]1c1c[nH]cn1`, the outcome was inactive.

For the next test, the target named is T1, Histamine H3 receptor. The test can be described thus: Antagonist activity at human histamine H3 receptor expressed in human HEK293-EBNA cells assessed as inhibition of histamine-induced response at 100 uM by luciferase reporter gene assay. In kind it is functional, cell-based.
Turning to `CC[C@@H](CNCc1ccc(Cl)cc1)[C@H]1C[C@@H]1c1c[nH]cn1`, the inhibition is 88%.
Take `Clc1ccc(CNCC[C@@H]2C[C@H]2c2c[nH]cn2)cc1`: the inhibition came to 100%.
On to `CC[C@@H](CNCc1ccc(Cl)cc1)[C@@H]1C[C@H]1c1c[nH]cn1`, for which the inhibition came to 95%.
Take `CC[C@H](CNCc1ccc(Cl)cc1)[C@@H]1C[C@H]1c1c[nH]cn1`: the inhibition came out at 73%.
`Clc1ccc(CNCC[C@H]2C[C@@H]2c2c[nH]cn2)cc1`: the inhibition worked out at 100%.
As for `CC[C@H](CNCc1ccc(Cl)cc1)[C@H]1C[C@@H]1c1c[nH]cn1`, the inhibition worked out at 96%.
